Laboratory results reported in ChEMBL document CHEMBL1143294, “Synthesis and antifungal activity of 1,2,3-triazole containing fluconazole analogues” (Bioorg Med Chem Lett, 2009).
Converted amounts (≈) assume the structure as drawn.

What was measured:
[1] = Cytotoxicity against human Hep3B cells at 0.001 mg/ml; conditions: hep 3b2
[2] = test system: Trichophyton mentagrophytes; test: Antimicrobial activity against Trichophyton mentagrophytes by broth microdilution method; assay type: functional, organism-based
Procedure, shortened: (§1)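 Standard broth microdilution following NCCLS guidelines. MIC and IC50 values were determined.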

Sporothrix schenckii = test: Antimicrobial activity against Sporothrix schenckii by broth microdilution method; assay type: functional, organism-based
Procedure, shortened: as §1

A-431 [3] = test: Cytotoxicity against human A431 cells at 1 mg/ml
Candida albicans [4] = test: Antimicrobial activity against Candida albicans by broth microdilution method; assay type: functional, organism-based
Procedure, shortened: as §1

Cryptococcus neoformans = test: Antimicrobial activity against Cryptococcus neoformans by broth microdilution method; assay type: functional, organism-based
Procedure, shortened: as §1

Candida parapsilosis = test: Antimicrobial activity against Candida parapsilosis ATCC 22019 by broth microdilution method; assay type: functional, organism-based; conditions: Lodderomyces parapsilosis
Procedure, shortened: as §1

A-431 [5] = test: Cytotoxicity against human A431 cells at 1 mg/ml; assay type: cell-based
Procedure, shortened: (§2)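 Antiproliferative assay in human hepatocellular carcinoma Hep3B and human epithelial carcinoma A431 cells. Compounds were tested across 0.001–1 mg/ml.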

[6] = Cytotoxicity against human Hep3B cells at 0.001 mg/ml; assay type: cell-based; conditions: hep 3b2
Procedure, shortened: as §2

Aspergillus fumigatus = test: Antimicrobial activity against Aspergillus fumigatus by broth microdilution method; assay type: functional, organism-based
Procedure, shortened: as §1

A-431 [7] = test: Cytotoxicity against human A431 cells at 0.001 mg/ml; assay type: cell-based
Procedure, shortened: as §2

[8] = Cytotoxicity against human Hep3B cells; conditions: hep 3b2
Candida albicans [9] = test: Antimicrobial activity against Candida albicans infected Swiss mouse assessed as reduction of kidney fungal load at 50 mg/kg, po administered once daily for 7 days measured after 9 days; assay type: functional; parameters: scale not given: the % may be the effect or the level left
Procedure, shortened: (§3)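 Swiss mice received an intravenous Candida albicans challenge, with five mice per group. Test agent was given orally in PEG 200 once a day for 7 days. Mice were sacrificed on day 9, and kidney fungal burden was counted as CFU/g tissue. Results are expressed as % reduction in CFU relative to the untreated control group.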

Candida albicans [10] = test: Antimicrobial activity against Candida albicans infected Swiss mouse assessed as reduction of kidney fungal load at 25 mg/kg, po administered once daily for 7 days measured after 9 days; assay type: functional; parameters: scale not given: the % may be the effect or the level left
Procedure, shortened: as §3

SMILES	Activity [1]	IC50 [2] [µg/mL]	MIC [2] [µg/mL]	IC50 (Sporothrix schenckii) [µg/mL]	MIC (Sporothrix schenckii) [µg/mL]	Activity (A-431 [3])	IC50 (Candida albicans [4]) [µg/mL]	MIC (Candida albicans [4]) [µg/mL]	IC50 (Cryptococcus neoformans) [µg/mL]	MIC (Cryptococcus neoformans) [µg/mL]	IC50 (Candida parapsilosis) [µg/mL]	MIC (Candida parapsilosis) [µg/mL]	Activity (A-431 [5])	Activity [6]	IC50 (Aspergillus fumigatus) [µg/mL]	MIC (Aspergillus fumigatus) [µg/mL]	Activity (A-431 [7])	Activity [8]	Activity (Candida albicans [9]) [%]	Activity (Candida albicans [10]) [%]
C[C@H](CCC(=O)OCc1cn(CC(O)(Cn2cncn2)c2ccc(F)cc2F)nn1)[C@H]1CC[C@H]2[C@@H]3[C@H](O)C[C@@H]4C[C@H](O)CC[C@]4(C)[C@H]3C[C@H](O)[C@]12C (some centres not stated)	Non-toxic	8.9 (≈ 12.2 µM)	18.4 (≈ 25.3 µM)	11.3 (≈ 15.5 µM)	12.6 (≈ 17.3 µM)	Toxic	0.35 (≈ 0.482 µM)	0.442 (≈ 0.608 µM)	0.03 (≈ 0.0413 µM)	0.19 (≈ 0.261 µM)	2.93 (≈ 4.03 µM)	5.15 (≈ 7.09 µM)	Toxic	Non-toxic	31.2 (≈ 43 µM)	> 50				
OC(Cn1cncn1)(Cn1cncn1)c1ccc(F)cc1F [FLUCONAZOLE]	Non-toxic	0.6 (≈ 1.96 µM)	1 (≈ 3.27 µM)		2 (≈ 6.53 µM)			0.5 (≈ 1.63 µM)	0.45 (≈ 1.47 µM)	1 (≈ 3.27 µM)		1 (≈ 3.27 µM)	Toxic	Non-toxic		2 (≈ 6.53 µM)	Toxic			
C[C@@H]1[C@H](O)[C@@H](C)/C=C/C=C/C=C/C=C/C=C/C=C/C=C/[C@H](O[C@@H]2O[C@H](C)[C@@H](O)[C@H](N)[C@@H]2O)C[C@@H]2O[C@](O)(C[C@@H](O)C[C@@H](O)[C@H](O)CC[C@@H](O)C[C@@H](O)CC(=O)O[C@H]1C)C[C@H](O)[C@H]2C(=O)O [AMPHOTERICIN B]	Non-toxic	0.02 (≈ 0.0216 µM)	0.12 (≈ 0.13 µM)		0.12 (≈ 0.13 µM)	Toxic		0.12 (≈ 0.13 µM)		0.06 (≈ 0.0649 µM)		0.12 (≈ 0.13 µM)	Toxic	Non-toxic		0.5 (≈ 0.541 µM)				
C[Si](C)(C)c1cn(CC(O)(Cn2cncn2)c2ccc(F)cc2F)nn1 (configuration not stated)		8.57 (≈ 22.6 µM)	15.6 (≈ 41.1 µM)	3.11 (≈ 8.22 µM)	3.16 (≈ 8.35 µM)		3.04 (≈ 8.03 µM)	3.26 (≈ 8.61 µM)	1.01 (≈ 2.67 µM)	1.56 (≈ 4.12 µM)	33.1 (≈ 87.5 µM)	44.5 (≈ 118 µM)			43.2 (≈ 114 µM)	49.8 (≈ 132 µM)				
CC(=O)N1CCN(c2ccc(OCC3COC(Cn4ccnc4)(c4ccc(Cl)cc4Cl)O3)cc2)CC1 (configuration not stated) [KETOCONAZOLE]	Non-toxic	2.12 (≈ 3.99 µM)	4 (≈ 7.53 µM)	0.026 (≈ 0.0489 µM)	0.031 (≈ 0.0583 µM)	Toxic	0.001 (≈ 0.00188 µM)	0.002 (≈ 0.00376 µM)	0.001 (≈ 0.00188 µM)	0.001 (≈ 0.00188 µM)	0.024 (≈ 0.0452 µM)	0.031 (≈ 0.0583 µM)	Toxic	Non-toxic	0.008 (≈ 0.0151 µM)	2 (≈ 3.76 µM)				
OC(Cn1cncn1)(Cn1ccnn1)c1ccc(F)cc1F (configuration not stated)		6.45 (≈ 21.1 µM)	12.2 (≈ 39.7 µM)	5.77 (≈ 18.8 µM)	10.6 (≈ 34.7 µM)		0.72 (≈ 2.35 µM)	1.48 (≈ 4.83 µM)	0.03 (≈ 0.098 µM)	0.78 (≈ 2.55 µM)	6.83 (≈ 22.3 µM)	12.8 (≈ 41.9 µM)			> 50	> 50				
OC(Cc1c[nH]nn1)(Cn1cncn1)c1ccc(F)cc1F (configuration not stated)		47 (≈ 153 µM)	49 (≈ 160 µM)	4.43 (≈ 14.5 µM)	12.4 (≈ 40.5 µM)		2.74 (≈ 8.95 µM)	3.16 (≈ 10.3 µM)	0.69 (≈ 2.25 µM)	3.12 (≈ 10.2 µM)	16.8 (≈ 55 µM)	29.1 (≈ 95 µM)			> 50	> 50				
CCCCCCc1cn(CC(O)(Cn2cncn2)c2ccc(F)cc2F)nn1 (configuration not stated)		2.46 (≈ 6.3 µM)	6.72 (≈ 17.2 µM)	0.043 (≈ 0.11 µM)	0.14 (≈ 0.359 µM)	Toxic	0.018 (≈ 0.0461 µM)	0.032 (≈ 0.082 µM)	< 0.01	0.02 (≈ 0.0512 µM)	0.12 (≈ 0.307 µM)	0.39 (≈ 0.999 µM)	Toxic	Non-toxic	5 (≈ 12.8 µM)	6.9 (≈ 17.7 µM)		Non-toxic	95	
CCCCCCCCn1cc(CC(O)(Cn2cncn2)c2ccc(F)cc2F)nn1 (configuration not stated)		0.249 (≈ 0.595 µM)	0.48 (≈ 1.15 µM)	0.008 (≈ 0.0191 µM)	0.036 (≈ 0.086 µM)		0.001 (≈ 0.00239 µM)	0.002 (≈ 0.00478 µM)	< 0.006	0.002 (≈ 0.00478 µM)	0.002 (≈ 0.00478 µM)	0.01 (≈ 0.0239 µM)	Toxic	Non-toxic	0.8 (≈ 1.91 µM)	1.12 (≈ 2.68 µM)		Non-toxic	97.4	41.2
C[C@H](CCC(=O)OCc1cn(CC(O)(Cn2cncn2)c2ccc(F)cc2F)nn1)[C@H]1CC[C@H]2[C@@H]3CC[C@@H]4C[C@H](O)CC[C@]4(C)[C@H]3C[C@H](O)[C@]12C (some centres not stated)		46.5 (≈ 65.4 µM)	> 50	0.76 (≈ 1.07 µM)	0.84 (≈ 1.18 µM)	Toxic	< 0.001	< 0.001	< 0.001	0.01 (≈ 0.0141 µM)	0.38 (≈ 0.535 µM)	0.396 (≈ 0.557 µM)	Toxic	Non-toxic	6.24 (≈ 8.78 µM)	> 50		Non-toxic	38.2	
